The source made the active and inactive calls.
Tests used:
Rattus norvegicus [1] = assay: Reversal of scopolamine-induced spatial memory impairment in Wistar rat assessed as decrease in transfer latency time at 25 mg/kg, po administered once daily for 1 week followed by scopolamine challenge 90 mins prior to test by elevated plus maze test; assay type: functional, organism-based
Procedure, shortened: (§1)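 Male Wistar rats, 7 weeks old, dosed orally at 25 mg/kg in 1% carboxymethyl cellulose/0.5% Tween 80 once daily. Scopolamine 1 mg/kg i.p. 90 min before test trial (controls excluded). Morris water maze (hidden platform escape latency), elevated plus maze (started at open-arm end, time to closed arm), then CA1 phospho-tau Ser396/Ser404 immunohistochemistry.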

[2] = molecular target: T1, Protein deacetylase HDAC6 (Mus musculus) (UniProt Q9Z2V5); assay: Inhibition of HDAC6 in mouse Neuro-2a cells transfected with pCAX FLAG APP and pRK5-EGFP-Tau P301L plasmids assessed as increase in HSP70 protein expression 1 uM after 24 hrs by Western blot analysis; assay type: cell-based
T1 sequence (whole entry): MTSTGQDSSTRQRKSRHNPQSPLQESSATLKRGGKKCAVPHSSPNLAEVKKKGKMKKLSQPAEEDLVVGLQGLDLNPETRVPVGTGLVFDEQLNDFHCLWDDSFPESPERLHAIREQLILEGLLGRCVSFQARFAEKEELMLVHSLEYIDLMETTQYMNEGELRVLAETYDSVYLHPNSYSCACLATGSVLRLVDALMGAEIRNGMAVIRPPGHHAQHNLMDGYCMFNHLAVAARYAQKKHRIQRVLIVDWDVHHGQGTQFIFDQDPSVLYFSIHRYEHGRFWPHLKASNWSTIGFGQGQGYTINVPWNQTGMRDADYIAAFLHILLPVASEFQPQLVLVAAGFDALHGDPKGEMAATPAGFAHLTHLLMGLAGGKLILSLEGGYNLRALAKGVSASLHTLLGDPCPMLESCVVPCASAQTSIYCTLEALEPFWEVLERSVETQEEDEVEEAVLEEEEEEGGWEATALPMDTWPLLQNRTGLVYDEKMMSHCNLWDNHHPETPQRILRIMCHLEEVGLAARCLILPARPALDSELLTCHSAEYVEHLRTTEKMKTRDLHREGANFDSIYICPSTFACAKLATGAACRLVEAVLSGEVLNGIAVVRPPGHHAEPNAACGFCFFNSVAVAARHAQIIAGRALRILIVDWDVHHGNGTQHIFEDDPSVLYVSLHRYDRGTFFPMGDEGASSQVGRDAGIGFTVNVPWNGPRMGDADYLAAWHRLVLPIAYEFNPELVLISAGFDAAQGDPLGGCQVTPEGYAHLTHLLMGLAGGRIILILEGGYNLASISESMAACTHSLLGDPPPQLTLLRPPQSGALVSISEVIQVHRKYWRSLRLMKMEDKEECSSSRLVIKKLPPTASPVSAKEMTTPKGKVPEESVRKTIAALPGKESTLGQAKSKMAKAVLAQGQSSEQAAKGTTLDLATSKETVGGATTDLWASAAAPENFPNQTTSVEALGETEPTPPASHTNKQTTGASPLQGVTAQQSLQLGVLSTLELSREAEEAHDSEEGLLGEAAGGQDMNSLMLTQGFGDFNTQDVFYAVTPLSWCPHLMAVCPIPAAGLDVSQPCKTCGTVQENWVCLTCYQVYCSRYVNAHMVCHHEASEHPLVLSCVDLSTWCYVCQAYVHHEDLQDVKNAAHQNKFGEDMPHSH
Procedure, shortened: (§2)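 SH-SY5Y and Neuro-2a cells cotransfected 24 h with APP695/Tau P301L plasmids, treated 24 h at 1 µM (ACY-1215 reference). 30 µg lysate immunoprecipitated overnight at 4 °C with anti-HDAC6 or anti-acetyl-lysine antibodies plus protein A/G beads, run on 8% SDS-PAGE, probed for Hsp90; Hsp70 by immunoblot. Three independent experiments.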

[3] = molecular target: T2, Protein deacetylase HDAC6 (Homo sapiens) (UniProt Q9UBN7); assay: Inhibition of HDAC6 in human SH-SY5Y cells transfected with pCAX FLAG APP and pRK5-EGFP-Tau P301L plasmids assessed as increase in HSP90 acetylation at 1 uM after 24 hrs by coimmunoprecipitation analysis; assay type: cell-based; procedure, shortened: as §2
T2 sequence (whole entry): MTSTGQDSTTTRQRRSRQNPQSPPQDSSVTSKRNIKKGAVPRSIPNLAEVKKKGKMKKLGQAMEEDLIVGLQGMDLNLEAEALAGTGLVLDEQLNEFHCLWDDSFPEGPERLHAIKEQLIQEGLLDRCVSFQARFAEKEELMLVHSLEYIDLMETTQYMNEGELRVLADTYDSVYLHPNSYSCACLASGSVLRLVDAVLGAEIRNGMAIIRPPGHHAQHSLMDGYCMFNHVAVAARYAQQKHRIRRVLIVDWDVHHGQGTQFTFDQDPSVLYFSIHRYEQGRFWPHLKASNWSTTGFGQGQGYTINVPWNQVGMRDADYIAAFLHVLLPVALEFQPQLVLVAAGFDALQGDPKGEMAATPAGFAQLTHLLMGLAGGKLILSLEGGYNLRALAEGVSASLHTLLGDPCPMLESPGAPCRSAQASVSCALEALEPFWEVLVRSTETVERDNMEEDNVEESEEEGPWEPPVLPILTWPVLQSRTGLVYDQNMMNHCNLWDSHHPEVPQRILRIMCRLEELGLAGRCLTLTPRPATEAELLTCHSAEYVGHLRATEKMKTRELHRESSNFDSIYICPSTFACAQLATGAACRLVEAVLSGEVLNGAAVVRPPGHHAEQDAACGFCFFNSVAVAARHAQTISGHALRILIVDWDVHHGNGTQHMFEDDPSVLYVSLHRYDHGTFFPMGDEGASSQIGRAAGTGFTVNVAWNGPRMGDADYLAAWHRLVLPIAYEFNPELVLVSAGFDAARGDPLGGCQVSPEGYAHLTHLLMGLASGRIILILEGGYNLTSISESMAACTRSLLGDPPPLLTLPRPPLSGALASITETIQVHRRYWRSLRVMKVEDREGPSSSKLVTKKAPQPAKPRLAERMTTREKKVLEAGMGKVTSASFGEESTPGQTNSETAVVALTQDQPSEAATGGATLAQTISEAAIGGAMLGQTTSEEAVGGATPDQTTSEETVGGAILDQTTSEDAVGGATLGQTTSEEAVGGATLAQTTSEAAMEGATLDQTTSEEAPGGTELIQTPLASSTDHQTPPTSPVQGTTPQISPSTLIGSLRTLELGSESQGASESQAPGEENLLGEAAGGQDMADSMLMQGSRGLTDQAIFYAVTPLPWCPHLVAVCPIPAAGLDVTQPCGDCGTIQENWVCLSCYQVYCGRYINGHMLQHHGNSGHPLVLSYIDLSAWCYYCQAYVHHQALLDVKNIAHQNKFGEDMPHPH

Rattus norvegicus [4] = assay: Reversal of scopolamine-induced spatial memory impairment in Wistar rat assessed as reduction in escape latency in hidden platform at 25 mg/kg, po administered once daily for 1 week followed by scopolamine challenge 90 mins prior to test by Morris water maze test; assay type: functional, organism-based; procedure, shortened: as §1

COc1ccc(C(=O)c2ccc3c(ccn3Cc3ccc(C(=O)NO)cc3)c2)cc1
active: Activity (Rattus norvegicus [1]) | inhibition [2] | inhibition [3] | Activity (Rattus norvegicus [4])
